Experimental data published in PubChem BioAssay.
Active and inactive are the calls of the source.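 How the source made its calls, unless noted: active means fluorescence slope after compound addition differing from the mean of all tested samples at 99.7% confidence, mostly higher but some lower; inactive means the rest.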

Molecular target: Voltage-gated potassium channel subunit beta-2 (Rattus norvegicus) (UniProt P62483)
Assay: enhancers of rat Kvbeta2 NADPH turnover – biochemical, NADPH fluorescence, primary screen (AID 623;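 active means NADPH fluorescence slope more negative than the mean of all samples by about 3 SD, 99.7% confidence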;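 further: fluorescence intensity change per second fitted from 20 to 320 s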)
Conditions: Recombinant KvBeta, NADPH fluorescence decrease slope, 10 min; at 10 µM; stronger effect = lower value

Voltage-gated potassium channel subunit beta-2 (Rattus norvegicus), sequence (P62483 whole entry, looked up): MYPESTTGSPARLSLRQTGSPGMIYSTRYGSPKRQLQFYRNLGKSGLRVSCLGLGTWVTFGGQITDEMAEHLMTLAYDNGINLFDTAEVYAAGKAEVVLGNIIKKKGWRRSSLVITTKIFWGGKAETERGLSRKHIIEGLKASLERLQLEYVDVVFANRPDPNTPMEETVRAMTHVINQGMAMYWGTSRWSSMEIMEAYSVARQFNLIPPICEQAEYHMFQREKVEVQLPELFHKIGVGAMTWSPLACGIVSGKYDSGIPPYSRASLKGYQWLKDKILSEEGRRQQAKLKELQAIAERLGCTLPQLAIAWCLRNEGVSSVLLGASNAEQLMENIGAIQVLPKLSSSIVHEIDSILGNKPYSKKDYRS

NADPH fluorescence slope, inactive:
COc1cccc(C(=O)OCCN(C)C(C)(C)C)c1 -3.4e-05
Cc1nnc(NS(=O)(=O)c2ccc(N)cc2)s1 -3.2e-05
COc1ccc([C@@H]2Sc3ccccc3N(CCN(C)C)C(=O)[C@@H]2OC(C)=O)cc1 -7.4e-05
O=C(CCN1CCCC1Cc1ccccc1)c1ccc2c(c1)OCCO2 (stereo unspecified) -6.5e-05
Fc1ccc(C(c2ccc(F)cc2)N2CCN(C/C=C/c3ccccc3)CC2)cc1 -6.2e-05
COc1ccc[nH]c1=O -4.9e-05
CCC(=O)Oc1oc(-c2ccccc2)nc1C=Nc1ccccc1OC -4.4e-05
O=C(O)c1ccc(COCC(F)(F)C(F)F)o1 -0.000116
Cc1nc2sc(C)c(C)c2c(=O)o1 -4.5e-05
CC1(C)S[C@@H]2[C@H](NC(=O)[C@H](N)c3ccccc3)C(=O)N2[C@H]1C(=O)O 1.8e-05
O=P(Cc1nnco1)(c1ccccc1)c1ccccc1 -5.1e-05
Nc1nc2c(ncn2COCCO)c(=O)[nH]1 -8.2e-06
c1ccc2c(c1)nc(CN1CCOCC1)n1c3ccccc3nc21 -2.8e-05
CCC(NC(=O)Nc1nnc(C(F)(F)F)s1)(C(F)(F)F)C(F)(F)F -4.2e-05
CCOC(=O)C(Oc1ccc(=O)[nH]n1)C(C)=O (stereo unspecified) -7.7e-06
CC1=NS(=O)(=O)c2cc(Cl)ccc2N1 -5.9e-05
CCCCOc1ccccc1P(=O)(O)CP(=O)(c1ccccc1)c1ccccc1 -3e-05
COc1cccc(C(=O)NCC(=O)n2nc(C)cc2C)c1 -4.4e-05

Molecular target: Alpha-2C adrenergic receptor (Homo sapiens) (UniProt P18825)
Assay: compounds altering alpha2C-coupled GIRK flux – cell-based, HEK293 alpha2C/GIRK1/2, thallium flux, primary screen (AID 624;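 active means fluorescence slope after compound addition differing from the mean of all screened samples at 99.7% confidence, in either direction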;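 further: slope of fluorescence ratio to pre-addition baseline per second over 15 to 24 s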)
Conditions: thallium flux BTC fluorescence, at 10 µM, actives lie on both sides

Alpha-2C adrenergic receptor (Homo sapiens), sequence (P18825 whole entry, looked up): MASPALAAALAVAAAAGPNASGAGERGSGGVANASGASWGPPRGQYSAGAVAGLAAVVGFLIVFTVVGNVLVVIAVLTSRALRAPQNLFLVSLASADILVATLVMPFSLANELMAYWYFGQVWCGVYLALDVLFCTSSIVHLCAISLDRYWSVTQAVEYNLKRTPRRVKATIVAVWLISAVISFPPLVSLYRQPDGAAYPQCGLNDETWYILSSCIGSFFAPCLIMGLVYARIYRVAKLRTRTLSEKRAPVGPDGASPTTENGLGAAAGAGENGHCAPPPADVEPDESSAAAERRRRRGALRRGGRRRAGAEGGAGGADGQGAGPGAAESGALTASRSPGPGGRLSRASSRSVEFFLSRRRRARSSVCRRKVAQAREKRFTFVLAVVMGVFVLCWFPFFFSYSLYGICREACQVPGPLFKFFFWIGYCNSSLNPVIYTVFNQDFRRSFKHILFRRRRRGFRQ

slope, inactive:
O=C(NCC1CCCCN1)c1cc(OCC(F)(F)F)ccc1OCC(F)(F)F (stereo unspecified) 0.00342
CCN(CC)CCNC(=O)c1ccc(N)cc1 0.00563
COc1ccc(-c2coc3cc(O)cc(O)c3c2=O)cc1 0.00576
CN(C)CCCN1c2ccccc2CCc2ccccc21 0.00498
CC[C@]1(O)C[C@@H]2CN(CCc3c([nH]c4ccccc34)[C@@](C(=O)OC)(c3cc4c(cc3OC)N(C)[C@H]3[C@@](O)(C(=O)OC)[C@H](OC(C)=O)[C@]5(CC)C=CCN6CC[C@]43[C@@H]65)C2)C1 0.00463
NC(N)=Nc1nc(CSCC/C(N)=N/S(N)(=O)=O)cs1 0.00523
CC(=O)O[C@@]12CO[C@@H]1C[C@H](O)[C@@]1(C)C(=O)[C@H](O)C3=C(C)[C@@H](OC(=O)[C@H](O)[C@@H](NC(=O)OC(C)(C)C)c4ccccc4)C[C@](O)([C@@H](OC(=O)c4ccccc4)[C@H]21)C3(C)C 0.00555
CC[C@H]1CN2CCc3cc(OC)c(OC)cc3[C@@H]2C[C@@H]1C[C@H]1NCCc2cc(OC)c(OC)cc21 0.00425
COc1ccc(OCC(=O)OCCN(C)C)cc1 0.00493
Cc1nnc(NS(=O)(=O)c2ccc(N)cc2)s1 0.00418
COc1ccc([C@@H]2Sc3ccccc3N(CCN(C)C)C(=O)[C@@H]2OC(C)=O)cc1 0.00609
Fc1ccc(C(c2ccc(F)cc2)N2CCN(C/C=C/c3ccccc3)CC2)cc1 0.00453
O=C(O)c1ccc(COCC(F)(F)C(F)F)o1 0.00477
CC1(C)S[C@@H]2[C@H](NC(=O)[C@H](N)c3ccccc3)C(=O)N2[C@H]1C(=O)O 0.0053
Nc1nc2c(ncn2COCCO)c(=O)[nH]1 0.00457
CC1=NS(=O)(=O)c2cc(Cl)ccc2N1 0.00504

Molecular target: Muscarinic acetylcholine receptor M4 (Homo sapiens) (UniProt P08173)
Assay: M4-linked GIRK flux change, two-sided – cell-based, HEK293 M4/GIRK, thallium flux, BTC-AM, M4 allosteric agonist project, primary screen (AID 625);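 further: thallium influx through GIRK channels coupled to M4 in HEK293 cells with BTC-AM dye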
Conditions: at 10 µM, actives lie on both sides
Procedure, shortened: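 Material – HEK293 cells with M4 receptor and GIRK channels · Buffer or medium – pH 7.3 thallium assay buffer · Doses – one dose, 10 µM final · Timing – cells overnight at 37 °C, BTC-AM loading 1 h, reads 2 min total · Measured by – kinetic fluorescence with BTC-AM dye · Controls – carbachol and DMSO controls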

Muscarinic acetylcholine receptor M4 (Homo sapiens), sequence (P08173 whole entry, looked up): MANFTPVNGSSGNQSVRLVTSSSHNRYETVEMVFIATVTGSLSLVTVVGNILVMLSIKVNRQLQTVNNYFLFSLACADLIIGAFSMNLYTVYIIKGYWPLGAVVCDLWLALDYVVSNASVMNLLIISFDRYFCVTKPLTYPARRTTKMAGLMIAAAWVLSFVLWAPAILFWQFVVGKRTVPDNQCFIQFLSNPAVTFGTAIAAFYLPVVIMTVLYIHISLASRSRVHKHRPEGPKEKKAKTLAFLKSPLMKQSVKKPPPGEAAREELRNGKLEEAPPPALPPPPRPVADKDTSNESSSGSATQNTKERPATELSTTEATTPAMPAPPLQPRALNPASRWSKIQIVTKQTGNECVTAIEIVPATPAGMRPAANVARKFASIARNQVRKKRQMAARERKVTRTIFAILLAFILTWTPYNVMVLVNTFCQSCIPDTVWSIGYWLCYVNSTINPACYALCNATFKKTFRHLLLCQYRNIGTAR

Fluorescence slope, inactive:
CN1CC(=O)Nc2ccc(F)cc2C1=O 0.0056
CN1CCN(C2=Nc3cc(Cl)ccc3Nc3ccccc32)CC1 0.00391
COc1cc(C)nc(Oc2ccc(=O)[nH]n2)n1 0.00779
O=C(CCCN1CCC(O)(c2ccc(Cl)cc2)CC1)c1ccc(F)cc1 0.00387
CCCOc1cccc(CN2CCCCC2c2cccnc2)c1 (stereo unspecified) 0.00674
Cc1cccc(OCC(=O)NCC(=O)n2nc(C)cc2C)c1 0.00436
COCCN(Cc1ccccc1)P(=O)(O)c1ccccc1OCC(=O)O 0.00543
Oc1oc(-c2ccccc2)nc1C=NCc1ccncc1 0.00715
CCC1=Nc2ccccc2NC2=C1C(=O)CCC2 0.00568
CC(=O)Oc1oc(-c2ccccc2)nc1/C=N/c1ccccn1 0.00577
COc1ccc(OC)c(N=C(C)C2=C(O)COC2=O)c1 0.00554
COc1cccc(C(=O)OCCN(C)C(C)(C)C)c1 0.00557
O=C(CCN1CCCC1Cc1ccccc1)c1ccc2c(c1)OCCO2 (stereo unspecified) 0.00498
COc1ccc[nH]c1=O 0.00623
CCC(=O)Oc1oc(-c2ccccc2)nc1C=Nc1ccccc1OC 0.00681
Cc1nc2sc(C)c(C)c2c(=O)o1 0.0058
O=P(Cc1nnco1)(c1ccccc1)c1ccccc1 0.00527
c1ccc2c(c1)nc(CN1CCOCC1)n1c3ccccc3nc21 0.00659
CCC(NC(=O)Nc1nnc(C(F)(F)F)s1)(C(F)(F)F)C(F)(F)F 0.00231
CCOC(=O)C(Oc1ccc(=O)[nH]n1)C(C)=O (stereo unspecified) 0.00606
CCCCOc1ccccc1P(=O)(O)CP(=O)(c1ccccc1)c1ccccc1 0.00473
COc1cccc(C(=O)NCC(=O)n2nc(C)cc2C)c1 0.00505
